Compound activity: PubChem, several laboratories
Shown is part of a subset that was picked to be rich in hits.
HSF-1 act: HSF-1 activators, primary screen, NIH3T3-HGL cells, MG132 stress, luminescence, single point; NIH3T3-HGL HSF-1 luciferase reporter, 8 h; 100% = twice DMSO control signal; 300,000 compounds, 1.7% hits; activation, % at 9 µM;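 active means mean replicate activation of at least 50% with a set share of replicates each reaching 50%; inconclusive means only one of those two conditions met; inactive means mean below 50% and too few replicates reaching it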;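 further: 0% = median of the neutral control wells and 100% = twice that signal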
L major viab: Leishmania major promastigote growth inhibition, primary screen; Leishmania major promastigotes, resazurin fluorescence viability; 200,000 compounds, 9% hits; inhibition, % at 10 µM; in the data active means inhibition above about 50%;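 further: promastigotes grown with compound for 44 hours at 28 °C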
HSF1 inhib: HSF1 inhibitors in luciferase reporter cells, primary screen, cell-based, NIH3T3, luminescence | 300,000 compounds, 0.77% hits | NIH3T3-HGL HSE-luciferase, MG132-induced, luminescence 8 h; hits give low values | activity change, negative = inhibition, % at 7.5 µM (by protocol);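 active means more than half of replicate wells show activity change below -50%, luminescence cut by over half; inconclusive means some wells, but at most half, below -50%; inactive means no replicate well below -50%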;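 further: luciferase reports HSF-1 transcriptional activity via heat shock element; 0% = median of DMSO wells and -100% = zero luminescence signal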
T cruzi inh: inhibitors of intracellular T. cruzi growth, primary screen, luminescence, NIH3T3 host cells; T. cruzi beta-gal in NIH3T3, 90 h; inhibition, % (concentration not given with the values); 300,000 compounds, 1.4% hits; AID 1885, 2009;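 active means mean inhibition across valid replicates above about 55%, limit read from the data; inconclusive means mean below that limit but half or more replicates reach it; inactive means mean below it, under half of replicates reach it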;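 further: signal also drops with host cell toxicity which is not excluded here; 0% = plate median of DMSO wells and 100% = zero luminescence signal; higher percent means less beta-gal luminescence so fewer parasites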
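Assay system: NIH/3T3 fibroblasts plus reporter T. cruzi. Amount: NIH/3T3 cells, 5,000 per well. Buffer or medium: DMEM, 2% fetal bovine serum. Doses: compound pinned at 50 nL/well, DMSO. Schedule: ≥90 h infection period, 3 h prior cell attachment. Signal: luminescent β-galactosidase signal after 60 min lysis. Read-out: parasite load inhibition, %.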
Hsp70 act: Hsp70 transcriptional activators, primary screen, cell-based, HeLa, Hsp70 promoter luciferase, luminescence, 10 µM; activation, % at 10 µM; HeLa Hsp70 promoter luciferase reporter; scaled: vehicle 0, proteasome-inhibitor control 100%; 200,000 compounds, 0.04% hits;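 active means activation above the mean across all tested compounds plus 3 SD, cutoff set per campaign, cut at about 5.5% in these data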;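 further: 100% = MG132 at 30 µM as the positive control and 0% = DMSO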
The depositor's hits bear a star; ? = inconclusive; . = no result given.

SMILES | HSF-1 act | L major viab | HSF1 inhib | T cruzi inh | Hsp70 act
CC(C)(C)NC(=O)NC(=O)C[n+]1ccc(Cc2ccc([N+](=O)[O-])cc2)cc1 | 21 | . | 15 | 13 | .
CCOC(=O)c1snc(C(=O)NC2CCCCC2)c1N | 61* | -4 | 32 | -21 | 0
C/C(=N\NC(=O)COc1ccc(C)cc1Br)c1cc([N+](=O)[O-])cs1 | 11 | 59* | 4 | ? | 0
Cc1nn2c(N3CCCC3)cc(C(C)C)nc2c1-c1ccccc1 | -24 | 87* | -7 | 16 | 0
O=C(Nc1ccc(F)cc1)c1csc(Cc2ccccc2)n1 | 59* | -8 | 38 | -4 | 0
CC(=O)[C@H]1[C@@H]2C(=O)N(c3cccc(Cl)c3)C(=O)[C@@H]2[C@H]2c3ccccc3C=CN21 | . | -3 | . | . | 0
CCCCN(CCCC)S(=O)(=O)c1ccc(NC(=O)c2cccs2)cc1 | -3 | 94* | -1 | 56* | 0
Cc1c(C(=O)NCCCN2CCOCC2)sc2nc(-c3ccc(F)cc3)cn12 | -7 | 79* | -12 | -12 | 0
CC1(C)CC(NC(=O)Cc2ccccc2)CC(C)(C)N1 | -4 | . | -1 | -11 | .
CCCNC(=O)c1ccc(N2CCC3(CC2)CC(c2ccccc2)=NO3)c([N+](=O)[O-])c1 | -8 | . | -1 | -11 | .
Cc1ccc(-n2cc(CNCCN3CCOC3=O)c(-c3cccc(C)c3)n2)cc1 | 69* | 30 | 28 | -7 | 0
COc1cc(CNC(C)(C)CO)ccc1OCC(=O)Nc1ccc(Br)cc1 | -12 | 101* | -8 | 37 | 0
O=[N+]([O-])/C=C/c1cn(Cc2ccc(F)cc2)c2ccccc12 | 19 | 99* | 10 | 1 | 0
COc1ccccc1N1CCN(C(=S)Nc2ccc(S(=O)(=O)N3CCOCC3)cc2)CC1 | . | 71* | . | -18 | 0
Cc1[nH]n(-c2ccc(Cl)cc2)c(=O)c1C(=O)c1ccccc1 | -6 | -9 | 2 | -9 | 0
Clc1ccccc1-c1nnc(-c2ccc3c(c2)OCO3)o1 | 95* | 3 | 62 | -12 | 0
COc1n[nH]c(C(=O)Nc2cc(F)ccc2C)c1[N+](=O)[O-] | -6 | 17 | -5 | -4 | 0
CC(NC(=O)CCCN1C(=O)c2ccccc2C1=O)c1ccc2c(c1)CCCC2 (centres undefined) | 203* | -13 | 118 | 12 | 0
CCCc1cc(=O)c2ccc(OC/C(C)=N/O)cc2o1 | 8 | . | -1 | 16 | .
Cc1ccc(O)c(C(=O)c2cnc3c(c2)c(-c2ccc(F)cc2)c(C#N)c(=O)n3C)c1 | 63* | 52* | 34 | 2 | 0
O=C1c2ccccc2C(=O)N1Cc1cc(-c2ccc(Cl)cc2)no1 | 28 | -8 | 5 | -7 | 0
CCN(CC)c1ccc(/C=C/c2ccc3ccc(OC)cc3[n+]2CC)cc1 | -1 | . | -2 | 61* | .
O=C1N(CN2CCN(Cc3ccccc3)CC2)c2ccccc2C12OCCCO2 | -6 | 0 | -4 | -8 | 0
Clc1ccc(OCCOCCN2CCCCC2)c(Br)c1 | -1 | 100* | -10 | 59* | 0
O=C(CN1CCN(C(=O)C2CCCO2)CC1)Nc1ccc(Br)cc1 (centres undefined) | -1 | . | 1 | 7 | .
SMILES | HSF-1 act | L major viab | HSF1 inhib | T cruzi inh | Hsp70 act
O=C(O)COc1ccccc1/C=N/NC(=O)c1cc(-c2ccc(Cl)cc2)nc2ccccc12 | 21 | . | 4 | 13 | .
CN(C)C(C)(C)C#CCC(c1ccccc1)c1ccccc1 | 10 | 100* | -1 | 17 | 0
CC(C)(C)C(=O)Nc1cc(NC(=O)C(C)(C)C)cc(C(=O)Nc2c[nH]c(=O)[nH]c2=O)c1 | 8 | . | 4 | 8 | .
COc1cc([N+](=O)[O-])ccc1NC(=O)C[n+]1ccccc1 | 26 | 12 | -1 | -22 | 0
CCn1c(O)c(N=NC(=O)c2cccs2)c2ccccc21 | 63* | 11 | 19 | 24 | 0
Cc1ccc(C(=O)N(Cc2ccc3c(c2)OCO3)Cc2nc3ccccc3c(=O)[nH]2)cc1 | . | 96* | . | 11 | 0
O=C/C(=C\Nc1ccc(Br)cc1)c1nc2ccccc2o1 | 8 | -6 | 1 | -10 | 0
Cc1ccc(S(=O)(=O)N2C=CC(C(F)(F)F)=NCC2)cc1 | 1 | -4 | 5 | 0 | 0
CCOCC(=O)N1CCc2ccccc21 | 30 | -3 | 7 | 4 | 0
O=C(C1=C[C@@H](c2csc3ccccc23)C[C@@H](OCCCCO)O1)N1CCN(Cc2ccc3c(c2)OCO3)CC1 | 12 | 23 | -4 | 25 | 0
CCN1CCN(c2ccc(S(=O)(=O)N3CCCCC3)cc2NC(=O)c2sccc2C)CC1 | -6 | . | 2 | 50 | .
Cc1ccc(-c2cc(C(=O)Nc3cnn(C45CC6CC(CC(C6)C4)C5)c3)no2)cc1 | -29 | -2 | -24 | 13 | 0
COc1ccc(OC)c(/C=C/C(=O)N2CCCc3ccccc32)c1 | 5 | 23 | 11 | 12 | 0
CC(C)CC(=O)NC(=S)Nc1cccc(NC(=O)c2ccccc2)c1 | 5 | 100* | 0 | -12 | 0
Cc1[nH]c2ccc(F)cc2c1CCN(Cc1cccnc1)C(=S)Nc1ccc(F)cc1 | 12 | 100* | 9 | 61* | 0
C/C(=N\Nc1ccc(Cl)c(C(=O)O)c1)c1ccccn1 | 5 | . | -7 | -14 | .
COc1ccccc1NS(=O)(=O)c1ccc(N/N=C/C=C/c2ccccc2[N+](=O)[O-])c([N+](=O)[O-])c1 | 13 | 50* | -4 | 24 | 0
Cc1ccc(C(=O)CSc2nnc(CNc3ccc(C)cc3C)n2Cc2ccco2)cc1 | 17 | 60* | 8 | 17 | 0
CC(C)(C)c1ccc(/C=N/Nc2cccc(C(=O)O)c2)cc1 | -64 | -10 | -57* | -5 | 0
Cc1ccc(NC(=S)N(CCN(C)C)C(C)c2ccco2)cc1C (centres undefined) | 15 | 46 | -2 | -14 | 0
Cc1cccc(Nc2nc(N)nc(CCl)n2)c1 | 48 | . | 14 | 68* | .
Fc1ccc(-n2c(Cc3ccccc3)nnc2SCc2nc(-c3cccs3)no2)cc1 | 6 | 99* | 1 | 26 | 0
CCC1CCCCN1c1nc(-c2cccc(OC)c2O)nc2ccccc12 (centres undefined) | 3 | 18 | 3 | 52 | 0
N#CCCN(C(=O)COC(=O)C1=NNC(=O)CC1)c1ccccc1 | 3 | . | -8 | -2 | .
Cc1ccc(C(=O)Nc2nc(-c3ccccc3)c(-c3ccccc3)o2)cc1 | 1 | -5 | 3 | 59* | 0
O=C(Oc1coc(CSc2ncccn2)cc1=O)c1ccco1 | . | 0 | . | -11 | 0
